# Measurements collected from several papers.
# Protocols differ between the studies behind these lines.
# Target: Serine/threonine-protein kinase N1 (PKN1, Homo sapiens, UniProt Q16512)
SMILES,effect on,mode,technique,concentration,measurement,result
CC(C)(C)c1cc(C=C(C#N)C#N)cc(Br)c1O,enzyme activity,inhibitor,,0.5 µM,remaining activity,94.5%
Cc1n[nH]c2ccc(-c3cncc(OC[C@@H](N)Cc4c[nH]c5ccccc45)c3)cc12,enzyme activity,inhibitor,,1 µM,activity vs control,-1%
N#CC1(c2ccccn2)CCN(Cc2cc(C(=O)O)c(=O)n3ccccc23)CC1,cell-free assay,,competition with immobilised ligand,1 µM,remaining binding,100%
Cn1cc(-c2cc(F)cc(N3CCn4c(cc5c4CCCC5)C3=O)c2CO)cc(Nc2ccc(N3CCN(C4COC4)CC3)cn2)c1=O,enzyme activity,inhibitor,,0.1 µM,inhibition,11%
COc1ncccc1-c1cnn2ccc(N3CCN(C(=O)OC(C)C)CC3)nc12,binding,,competition with immobilised ligand,1 µM,remaining binding,90%
Cn1cncc1[C@@](O)(COc1ccc(C#N)cc1-c1ccc(OC(F)(F)F)cc1)c1ccc(C#N)cc1,cell-free assay,,competition with immobilised ligand,1 µM,remaining binding,100%
Nc1ncc(-c2nc(N3CCOCC3)nc(N3CCOCC3)n2)c(C(F)F)n1,binding,,competition with immobilised ligand,10 µM,remaining binding,49%
Cc1ccccc1-n1c(Cn2cnc3c(N)ncnc32)nc2cccc(C)c2c1=O,enzyme activity,inhibitor,,1 µM,activity vs control,81%
O=c1[nH]c2ccccc2n1C1CCN(Cc2ccc(-c3[nH]c4cc5ncnc5cc4nc3-c3ccccc3)cc2)CC1,cell-free assay,,,0.5 µM,remaining signal,90.3%
O=c1[nH]c2ccc(Cl)cc2c(N[C@@H]2CN3CCC2CC3)c1-c1nc2ccccc2[nH]1,enzyme activity,inhibitor,,1 µM,activity vs control,-1%
Cn1cc(-c2cccc(N3CCc4c(sc5c4CC(C)(C)C5)C3=O)c2CO)cc(Nc2ccncn2)c1=O,enzyme activity,inhibitor,,1 µM,inhibition,1%
